The source made the active and inactive calls. The calls are words filed in the database; no cut-off is given here.
How the values were obtained:
Gerbillinae [1] = assay: Inhibition of PGE2-induced colon smooth muscle contraction in gerbil at […] pretreated for 30 seconds followed by PGE2-challenge measured after 90 seconds; format: functional
Summary of the method: (§1)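 Isolated colon smooth muscle from male gerbils in a chamber (Holton method). Compound is introduced at the stated level per 15 mL; 30 s later 40 ng PGE2 is added. Antagonism is read as % inhibition of the PGE2 response.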

Cricetinae = assay: Induction of uterus contraction in hamster at 20 ug; format: functional, tissue-based
Summary of the method: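 Isolated hamster uterine strip in vitro, Holton method; compound added at 20 µg and scored for oxytocin-like contractile activity.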

Hamster [2] = assay: Interruption of pregnancy in hamster at 1 mg, sc administered on day 3 of pregnancy; format: functional, organism-based; settings: Cricetinae
Summary of the method: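 Pregnant hamsters, ten per compound. A single 1 mg per animal dose is given subcutaneously in ethanol on day 3 of pregnancy, and interruption of pregnancy is scored (modified Giannina method).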

Hamster [3] = assay: Interruption of pregnancy in hamster at 12.5 ug, sc administered on day 3 of pregnancy relative to control; format: functional, Cricetinae
Gerbillinae [4] = assay: (§2) Inhibition of PGE2-induced colon smooth muscle contraction in gerbil at 20 ug/15 ml pretreated for 30 seconds followed by PGE2-challenge measured after 90 seconds relative to control; format: functional; summary of the method: as §1
Gerbillinae [5] = assay: (§3) Inhibition of PGE2-induced colon smooth muscle contraction in gerbil at 80 ug/15 ml pretreated for 30 seconds followed by PGE2-challenge measured after 90 seconds relative to control; format: functional; summary of the method: as §1
Gerbillinae [6] = assay: (§4) Inhibition of PGE2-induced colon smooth muscle contraction in gerbil at 40 ug/15 ml pretreated for 30 seconds followed by PGE2-challenge measured after 90 seconds relative to control; format: functional; summary of the method: as §1
Gerbillinae [7] = assay: (§5) Inhibition of PGE2-induced colon smooth muscle contraction in gerbil at 125 ug/15 ml pretreated for 30 seconds followed by PGE2-challenge measured after 90 seconds relative to control; format: functional; summary of the method: as §1
[8] = as §2; format: functional, Gerbillinae; summary of the method: as §1
[9] = as §3; format: functional, Gerbillinae; summary of the method: as §1
[10] = as §4; format: functional, Gerbillinae; summary of the method: as §1
[11] = as §5; format: functional, Gerbillinae; summary of the method: as §1

Structure (SMILES) | Activity (Cricetinae) | Activity (Hamster [2]) | other results
CCCCC[C@](C)(O)/C=C/[C@H]1COC(=O)[C@@H]1CCCCCCC(=O)OC (racemic) | inactive | inactive | inhibition (Gerbillinae [1]): inactive
CCCCC[C@H](O)/C=C/[C@H]1COC(=O)[C@@H]1CCCCCCC(=O)OC (racemic) | inactive | inactive | 
CCCCC[C@H](O)/C=C/[C@@H]1[C@@H](C/C=C\CCCC(=O)O)[C@@H](O)C[C@H]1O [DINOPROST] |  |  | Activity (Hamster [3]): 100%
CCCCC[C@@](C)(O)/C=C/[C@H]1COC(=O)[C@@H]1CCCCCCC(=O)OC (racemic) | inactive | inactive | inhibition (Gerbillinae [1]): inactive
CCCCC[C@@H](O)/C=C/[C@H]1COC(=O)[C@@H]1CCCCCCC(=O)OC (single isomer, unassigned) | inactive | inactive | 
CCCCC[C@@H](O)/C=C/[C@@H](CO)[C@H](CO)CCCCCCC(=O)OC | inactive | inactive | inhibition (Gerbillinae [4]): inactive; inhibition (Gerbillinae [5]): inactive; inhibition (Gerbillinae [6]): inactive; inhibition (Gerbillinae [7]): inactive
CCCCC[C@H](O)/C=C/[C@@H](CO)[C@H](CO)CCCCCCC(=O)OC | inactive | inactive | inhibition (INH) [8]: 0%; inhibition (INH) [9]: 26%; inhibition (INH) [10]: 14%; inhibition (INH) [11]: 41%

Source: ChEMBL document CHEMBL3244085, “Synthesis and biological evaluation of 10-oxa-11-deoxyprostaglandin E1 and 10-nor-9,11-secoprostaglandin F1 and their derivatives” (1978)
